From ChEMBL document CHEMBL3272198, “Preparation and in vitro antifungal activities of some quinolizidine derived hemiaminals and beta-tert-amino sulfides” (1976)
Active and inactive are the calls of the source. No cut-off for these calls is given here.

Tests used:
Assay type in all cases: functional
[1] = test system: Blastomyces dermatitidis; test: Antifungal activity against Blastomyces dermatitidis Gilchrist & Stokes isolate 1107 at 10 ug/ml after 2 weeks (reference value: 35 mm); conditions: Gilchrist & Stokes isolate 1107, 336 h, read-out: DIZ
Procedure, shortened: (§1)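 Mycelial phase grown on Sabouraud dextrose agar at 25°C. Agar pH was set to 6 before the test solution was added and was 5.0-5.5 after. Test solutions contained HOAc and Me2SO, and solvent and blank controls were included. Each quadrant was center-inoculated with a 2 × 2 mm piece of a 2-week-old mycelial culture. Colony diameter was measured weekly for 3 weeks and reported as total increments (mm). Duplicates were run.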

[2] = test system: Blastomyces dermatitidis; test: Antifungal activity against Blastomyces dermatitidis Gilchrist & Stokes isolate 1107 at 100 ug/ml after 3 weeks (reference value: 40 mm); conditions: Gilchrist & Stokes isolate 1107, 504 h, read-out: DIZ; procedure, shortened: as §1
[3] = test system: Blastomyces dermatitidis; test: Antifungal activity against Blastomyces dermatitidis Gilchrist & Stokes isolate 1107 at 80 ug/ml after 3 weeks (reference value: 40 mm); conditions: Gilchrist & Stokes isolate 1107, 504 h, read-out: DIZ; procedure, shortened: as §1
[4] = test system: Blastomyces dermatitidis; test: Antifungal activity against Blastomyces dermatitidis Gilchrist & Stokes isolate 1107 at 40 ug/ml after 3 weeks (reference value: 40 mm); conditions: Gilchrist & Stokes isolate 1107, 504 h, read-out: DIZ; procedure, shortened: as §1
[5] = test system: Blastomyces dermatitidis; test: Antifungal activity against Blastomyces dermatitidis Gilchrist & Stokes isolate 1107 at 10 ug/ml after 3 weeks (reference value: 40 mm); conditions: Gilchrist & Stokes isolate 1107, 504 h, read-out: DIZ; procedure, shortened: as §1
[6] = test system: Histoplasma capsulatum; test: Antifungal activity against Histoplasma capsulatum Darling isolate 1098 at 10 ug/ml after 3 weeks (reference value: 28 mm); conditions: Darling isolate 1098, 504 h, read-out: DIZ
[7] = test system: Histoplasma capsulatum; test: Antifungal activity against Histoplasma capsulatum Darling isolate 1106 at 100 ug/ml after 1 week (reference value: 14 mm)
[8] = test system: Histoplasma capsulatum; test: Antifungal activity against Histoplasma capsulatum Darling isolate 1106 at 20 ug/ml after 1 week (reference value: 14 mm); conditions: Darling isolate 1106, 168 h, read-out: DIZ
[9] = test system: Histoplasma capsulatum; test: Antifungal activity against Histoplasma capsulatum Darling isolate 1106 at 10 ug/ml after 1 week (reference value: 14 mm); conditions: Darling isolate 1106, 168 h, read-out: DIZ
[10] = test system: Histoplasma capsulatum; test: Antifungal activity against Histoplasma capsulatum Darling isolate 1106 at 100 ug/ml after 2 weeks (reference value: 25 mm)
[11] = test system: Histoplasma capsulatum; test: Antifungal activity against Histoplasma capsulatum Darling isolate 1106 at 80 ug/ml after 2 weeks (reference value: 25 mm)
[12] = test system: Histoplasma capsulatum; test: Antifungal activity against Histoplasma capsulatum Darling isolate 1106 at 60 ug/ml after 2 weeks (reference value: 25 mm)
[13] = test system: Histoplasma capsulatum; test: Antifungal activity against Histoplasma capsulatum Darling isolate 1106 at 40 ug/ml after 2 weeks (reference value: 25 mm)
[14] = test system: Histoplasma capsulatum; test: Antifungal activity against Histoplasma capsulatum Darling isolate 1106 at 20 ug/ml after 2 weeks (reference value: 25 mm); conditions: Darling isolate 1106, 336 h, read-out: DIZ
[15] = test system: Histoplasma capsulatum; test: Antifungal activity against Histoplasma capsulatum Darling isolate 1106 at 100 ug/ml after 3 weeks (reference value: 31 mm)
[16] = test system: Histoplasma capsulatum; test: Antifungal activity against Histoplasma capsulatum Darling isolate 1106 at 60 ug/ml after 3 weeks (reference value: 31 mm)
[17] = test system: Histoplasma capsulatum; test: Antifungal activity against Histoplasma capsulatum Darling isolate 1106 at 40 ug/ml after 3 weeks (reference value: 31 mm); conditions: Darling isolate 1106, 504 h, read-out: DIZ
[18] = test system: Blastomyces dermatitidis; test: Antifungal activity against Blastomyces dermatitidis Gilchrist & Stokes isolate 1099 at 60 ug/ml after 1 week (reference value: 14 mm)
[19] = test system: Blastomyces dermatitidis; test: Antifungal activity against Blastomyces dermatitidis Gilchrist & Stokes isolate 1099 at 40 ug/ml after 1 week (reference value: 14 mm)
[20] = test system: Blastomyces dermatitidis; test: Antifungal activity against Blastomyces dermatitidis Gilchrist & Stokes isolate 1099 at 10 ug/ml after 1 week (reference value: 14 mm); conditions: Gilchrist & Stokes isolate 1099, 168 h, read-out: DIZ; procedure, shortened: as §1
[21] = test system: Blastomyces dermatitidis; test: Antifungal activity against Blastomyces dermatitidis Gilchrist & Stokes isolate 1099 at 100 ug/ml after 2 weeks (reference value: 27 mm)
[22] = test system: Blastomyces dermatitidis; test: Antifungal activity against Blastomyces dermatitidis Gilchrist & Stokes isolate 1099 at 80 ug/ml after 2 weeks (reference value: 27 mm)
[23] = test system: Blastomyces dermatitidis; test: Antifungal activity against Blastomyces dermatitidis Gilchrist & Stokes isolate 1099 at 100 ug/ml after 3 weeks (reference value: 34 mm); procedure, shortened: as §1
[24] = test system: Blastomyces dermatitidis; test: Antifungal activity against Blastomyces dermatitidis Gilchrist & Stokes isolate 1099 at 80 ug/ml after 3 weeks (reference value: 34 mm); conditions: Gilchrist & Stokes isolate 1099, 504 h, read-out: DIZ; procedure, shortened: as §1
[25] = test system: Blastomyces dermatitidis; test: Antifungal activity against Blastomyces dermatitidis Gilchrist & Stokes isolate 1099 at 40 ug/ml after 3 weeks (reference value: 34 mm); conditions: Gilchrist & Stokes isolate 1099, 504 h, read-out: DIZ; procedure, shortened: as §1
[26] = test system: Blastomyces dermatitidis; test: Antifungal activity against Blastomyces dermatitidis Gilchrist & Stokes isolate 1099 at 10 ug/ml after 3 weeks (reference value: 34 mm); conditions: Gilchrist & Stokes isolate 1099, 504 h, read-out: DIZ; procedure, shortened: as §1
[27] = test system: Blastomyces dermatitidis; test: Antifungal activity against Blastomyces dermatitidis Gilchrist & Stokes isolate 1107 at 80 ug/ml after 1 week (reference value: 20 mm)
[28] = test system: Blastomyces dermatitidis; test: Antifungal activity against Blastomyces dermatitidis Gilchrist & Stokes isolate 1107 at 60 ug/ml after 1 week (reference value: 20 mm)
[29] = test system: Blastomyces dermatitidis; test: Antifungal activity against Blastomyces dermatitidis Gilchrist & Stokes isolate 1107 at 20 ug/ml after 1 week (reference value: 20 mm); conditions: Gilchrist & Stokes isolate 1107, 168 h, read-out: DIZ; procedure, shortened: as §1
[30] = test system: Blastomyces dermatitidis; test: Antifungal activity against Blastomyces dermatitidis Gilchrist & Stokes isolate 1107 at 60 ug/ml after 2 weeks (reference value: 35 mm); conditions: Gilchrist & Stokes isolate 1107, 336 h, read-out: DIZ; procedure, shortened: as §1
[31] = test system: Histoplasma capsulatum; test: Antifungal activity against Histoplasma capsulatum Darling isolate 1098 at 80 ug/ml after 1 week (reference value: 12 mm)
[32] = test system: Histoplasma capsulatum; test: Antifungal activity against Histoplasma capsulatum Darling isolate 1098 at 20 ug/ml after 1 week (reference value: 12 mm); conditions: Darling isolate 1098, 168 h, read-out: DIZ
[33] = test system: Histoplasma capsulatum; test: Antifungal activity against Histoplasma capsulatum Darling isolate 1098 at 10 ug/ml after 1 week (reference value: 12 mm); conditions: Darling isolate 1098, 168 h, read-out: DIZ
[34] = test system: Histoplasma capsulatum; test: Antifungal activity against Histoplasma capsulatum Darling isolate 1098 at 80 ug/ml after 2 weeks (reference value: 21 mm)
[35] = test system: Histoplasma capsulatum; test: Antifungal activity against Histoplasma capsulatum Darling isolate 1098 at 60 ug/ml after 2 weeks (reference value: 21 mm); conditions: Darling isolate 1098, 336 h, read-out: DIZ
[36] = test system: Histoplasma capsulatum; test: Antifungal activity against Histoplasma capsulatum Darling isolate 1098 at 10 ug/ml after 2 weeks (reference value: 21 mm); conditions: Darling isolate 1098, 336 h, read-out: DIZ
[37] = test system: Histoplasma capsulatum; test: Antifungal activity against Histoplasma capsulatum Darling isolate 1098 at 80 ug/ml after 3 weeks (reference value: 28 mm)
[38] = test system: Histoplasma capsulatum; test: Antifungal activity against Histoplasma capsulatum Darling isolate 1098 at 60 ug/ml after 3 weeks (reference value: 28 mm); conditions: Darling isolate 1098, 504 h, read-out: DIZ
[39] = test system: Histoplasma capsulatum; test: Antifungal activity against Histoplasma capsulatum Darling isolate 1098 at 40 ug/ml after 3 weeks (reference value: 28 mm); conditions: Darling isolate 1098, 504 h, read-out: DIZ

`C[C@@H]1CC[C@@H](c2ccoc2)N2C(O)[C@@](C)(Sc3ccccc3)CC[C@@H]12` (some centres undefined) was tested, and the zone of inhibition at 10 µg/mL [1] was 26 mm, the zone of inhibition at 100 µg/mL [2] was 3 mm and the zone of inhibition at 80 µg/mL [3] was 7 mm. For the same compound, the zone of inhibition at 40 µg/mL [4] was 18 mm, the zone of inhibition at 10 µg/mL [5] was 32 mm and the zone of inhibition at 10 µg/mL [6] was 25 mm. For the same compound, the Activity [7] was “Active”, the zone of inhibition at 20 µg/mL [8] was 6 mm and the zone of inhibition at 10 µg/mL [9] was 9 mm. For the same compound, the Activity [10] was “Active”, the Activity [11] was “Active” and the Activity [12] was “Active”. For the same compound, the Activity [13] was “inactive”, the zone of inhibition at 20 µg/mL [14] was 11 mm and the Activity [15] was “Active”. The Activity [16] was “Active”, the zone of inhibition at 40 µg/mL [17] was 5 mm and the Activity [18] was “Active”. The Activity [19] was “inactive”, the zone of inhibition at 10 µg/mL [20] was 12 mm and the Activity [21] was “Active”. For the same compound, the Activity [22] was “Active”, the Activity [23] was “Active” and the zone of inhibition at 80 µg/mL [24] was 4 mm. For the same compound, the zone of inhibition at 40 µg/mL [25] was 14 mm, the zone of inhibition at 10 µg/mL [26] was 27 mm and the Activity [27] was “Active”. The Activity [28] was “Active”, the zone of inhibition at 20 µg/mL [29] was 7 mm and the zone of inhibition at 60 µg/mL [30] was 10 mm. For the same compound, the Activity [31] was “Active”, the zone of inhibition at 20 µg/mL [32] was 8 mm and the zone of inhibition at 10 µg/mL [33] was 10 mm. The Activity [34] was “Active”, the zone of inhibition at 60 µg/mL [35] was 2 mm and the zone of inhibition at 10 µg/mL [36] was 19 mm. The Activity [37] was “Active”, the zone of inhibition at 60 µg/mL [38] was 8 mm and the zone of inhibition at 40 µg/mL [39] was 13 mm.
